A selection: hits, their analogues and other compounds. The true share with any hit is near 3%.
T cruzi repl: T. cruzi replication inhibition | 300,000 tested, 1.4% active | T. cruzi beta-gal in NIH3T3, luminescence, 90 h | AID 1885 | inhibition, % (test concentration not listed);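 active = mean inhibition across valid replicates above about 55%, limit read from the data; inconclusive = mean below that limit but half or more replicates reach it; inactive = mean below it, under half of replicates reach it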;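 note: signal also drops with host cell toxicity which is not excluded here; higher percent means less beta-gal luminescence so fewer parasites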
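Assay system: NIH/3T3 host cells with β-galactosidase reporter T. cruzi; input: 5,000 host fibroblasts per well; compound: single 50 nL compound addition per well in DMSO; timing: ≥90 h infection period, 3 h prior cell attachment; measured by: GalScreen β-gal luminescence, detergent lysis, 60 min; evaluation: percent inhibition of parasite-derived β-gal signal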
PfHsp90 set2: inhibits growth of yeast expressing Plasmodium falciparum Hsp90. inhibition, % at 9.4 µM. 310,000 tested, 0.32% active. AID 504621. S. cerevisiae expressing PfHsp90, BacTiter-Glo ATP, 48 h; yeast lacking PDR1 and PDR3 efflux regulators;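 active = every replicate shows inhibition above about 80%, whatever the replicate mean, limit read from the data; inconclusive = mean inhibition reaches the set limit but some replicate falls short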
Glyco luc inh: N-linked glycosylation inhibition | D54 ERlucT glycosylation luciferase reporter, 24 h; percent of 100 nM tunicamycin response | reporter increase, % at 12.5 µM | 360,000 tested, 0.23% active | AID 588692;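 active = mean luciferase reporter signal, scaled so untreated is 0 and the glycosylation-blocking control 100, at or above a set limit in every replicate; inconclusive = mean reaches the limit but not every replicate does; inactive = mean below the limit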;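 note: luciferase carries N-glycosylation sites so blocking glycosylation raises the light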
HSF1 activator: increases HSF-1 driven luciferase reporter signal | 300,000 tested, 1.7% active | NIH3T3-HGL HSF-1 luciferase reporter, MG132, 8 h; 100% = twice DMSO control signal | activation, % at 9 µM;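 active = mean replicate activation of at least 50% with a set share of replicates each reaching 50%; inconclusive = only one of those two conditions met; inactive = mean below 50% and too few replicates reaching it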
CaV13 FRET inh: Primary screen for inhibitors of IQ motif and Ca2+-dependent inactivation inhibitor domain binding in CACNA1D, Förster resonance energy transfer in living cells, …. AID 743397. 340,000 tested, 0.098% active. inhibition, % at 12.3 µM. HEK cells, CFP/YFP FRET ICDI-IQ, plate reader, 10 min; percent FRET-ratio fall versus neutral wells;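 active = mean replicate inhibition of at least 30% and at least 1% of replicates passing that level; inconclusive = only one of the two criteria is met; inactive = neither criterion is met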
PvdQ acylase: P. aeruginosa PvdQ acylase inhibition; inhibition, % at 10 µM; 340,000 tested, 0.063% active; purified PvdQ acylase, fluorescence plate reader; AID 488965; in the data active = inhibition above about 30%, passing the limit was not always enough; inconclusive = no clear call, values can overlap the other calls
Each line names hits and unclear results; the compound was inactive in the other large screens.

COc1ccc(C2C(C#N)=C(N)Oc3cc(O)ccc32)cc1OC (centres undefined)	none (no result: CaV13 FRET inh)
O=[N+]([O-])c1c(Nc2ccccn2)cc(Cl)c2nonc12	T cruzi repl 59.8, PfHsp90 set2 107.9, HSF1 activator 162.9
CSc1ccc(C(=O)Nc2cc(S(=O)(=O)N3CCOCC3)ccc2N2CCOCC2)cc1[N+](=O)[O-]	none (no result: T cruzi repl, PfHsp90 set2, HSF1 activator)
Cc1ccc(-n2ncc3ccccc3c2=O)cc1Cl	HSF1 activator 88
Cc1cccc(OCCn2ccnc2)c1	none
CCN(CC)S(=O)(=O)c1ccc2oc(C(=O)NC3CCCc4ccccc43)c(C)c2c1 (centres undefined)	T cruzi repl 81
Cc1nc(C)c(-c2csc(Nc3ncccc3C)n2)s1	HSF1 activator 61
Cc1ccc(C2=Nc3ccccc3N=C(C(Cl)Cl)C2)cc1	HSF1 activator 93
Cc1nn(-c2ccccc2)c(N)c1C(c1ccccc1)c1c(C)nn(-c2ccccc2)c1N	HSF1 activator 79
Cc1sc(NC(=O)c2ccco2)nc1-c1ccccc1	HSF1 activator 90 (no result: CaV13 FRET inh)
O=C(NCc1ccccc1Cl)c1ccc2nc([C@H]3C[C@H](O)[C@@H](CO)O3)[nH]c2c1	none (no result: T cruzi repl, PfHsp90 set2, HSF1 activator, CaV13 FRET inh, PvdQ acylase)
COc1cccc(-n2nnnc2S(C)(=O)=O)c1	HSF1 activator 325 (no result: CaV13 FRET inh)
CC(C)c1ccc(NC(=O)COc2ccccn2)cc1	T cruzi repl 56
COc1ccc(-c2cc3c(=O)n(CC(=O)NCCCN4CCC(N5CCCCC5)CC4)nc(C)n3n2)cc1	T cruzi repl 56
Cc1cc2c(nc1C)CCCN2S(=O)(=O)c1ccccc1	none (no result: T cruzi repl, PfHsp90 set2, Glyco luc inh, HSF1 activator, PvdQ acylase)
O=C(NCc1cccnc1)c1ccc(-c2cc(Cl)ccc2Cl)o1	T cruzi repl 56.3
O=C(CC[C@H]1O[C@@H](n2ccc(=O)[nH]c2=O)[C@H](O)[C@@H]1O)N[C@@H](Cc1ccccc1)C(=O)NCC1CCCO1 (some centres undefined)	none (no result: T cruzi repl, PfHsp90 set2, HSF1 activator, PvdQ acylase)
CC(C)(C)c1ccc(/C=C(\c2nc3ccccc3[nH]2)S(=O)(=O)c2ccccc2)cc1	T cruzi repl 56.5, HSF1 activator 57.1 (no result: CaV13 FRET inh)
FC(F)(F)c1ccc(Sc2nnc(-c3cccs3)n2CC2CCCO2)nc1 (centres undefined)	HSF1 activator 58
O=C(Nc1cccc(N2C(=O)C=CC2=O)c1)c1cccs1	T cruzi repl 61
N#CC1=C(N)OC2=C(C(=O)CC(c3ccccc3)C2)C1c1ccoc1 (centres undefined)	none
CNC(=O)/C(C#N)=C/c1c(N(Cc2ccccc2)Cc2ccccc2)nc2c(C)cccn2c1=O	none
O=C(CCS(=O)(=O)c1ccccc1)Nc1cccc(-c2nc3ccccc3s2)c1	none
O=C(N/N=C/c1ccc([N+](=O)[O-])cc1)c1ccc(COc2ccccc2-c2ccccc2)cc1	T cruzi repl 60.5
Cc1oncc1C(=O)Nc1ccc2ccccc2c1	HSF1 activator 66 (no result: CaV13 FRET inh)
O=C(Nc1ccccc1)c1nc2ccccc2s1	HSF1 activator 59
O=C(Nc1ccn(CCCNCC2CCCO2)c(=O)n1)OCc1ccccc1 (centres undefined)	none (no result: T cruzi repl, HSF1 activator)
Clc1cc(Br)ccc1OCCn1ccnc1	none (no result: PfHsp90 set2)
COc1ccc(CN2C(=O)CCC2(C)c2nnnn2-c2ccc3c(c2)OCCO3)cc1 (centres undefined)	none (no result: T cruzi repl, PfHsp90 set2, Glyco luc inh, HSF1 activator, PvdQ acylase)
O=C(N=Nc1c(O)[nH]c2ccccc12)c1ccc(CN2CCOCC2)cc1	none
CCOC(=O)/C(=C/c1ccc(OC(=O)c2ccccc2)cc1)C(C)=O	PfHsp90 set2 106, HSF1 activator 77
Cc1cc(C)cc(C(O)c2ncc(-c3cccc(F)c3)[nH]2)c1 (centres undefined)	none (no result: T cruzi repl, PfHsp90 set2, HSF1 activator, PvdQ acylase)
COc1cc2c(cc1OC)C(c1cccs1)N(C(=O)c1ccncc1)CC2 (centres undefined)	Glyco luc inh inconclusive
O=C(CCl)N(CCc1ccccc1)CCc1ccccc1	T cruzi repl 56.2
Cc1cccc2cc(CN(CC3CCCO3)C(c3nnnn3Cc3ccco3)C(C)C)c(=O)[nH]c12 (centres undefined)	none
CCC(C)NC(=S)N1CCN(Cc2ccc3c(c2)OCO3)CC1 (centres undefined)	CaV13 FRET inh 133
O=C(NCCc1cnc[nH]1)c1ccc(-c2ccccc2)cc1	T cruzi repl 60
O=C(CSC1=NCCN1)Nc1cccc(C(F)(F)F)c1	HSF1 activator 67
Cc1ccc(/C(N)=N/OC(=O)N2CCOCC2)cc1	T cruzi repl 55.1
COC(=O)c1cc2c(c3c4cc(OC)ccc4n(S(=O)(=O)c4ccc(OC)cc4)c13)C(=O)N(Cc1ccccc1)C2	none (no result: T cruzi repl, PfHsp90 set2, Glyco luc inh, HSF1 activator, PvdQ acylase)
CN(NC(=O)C(=O)NCc1ccco1)C(=O)NC1CCCCC1	none (no result: T cruzi repl, PfHsp90 set2, Glyco luc inh, HSF1 activator, PvdQ acylase)
O=C(N/N=C/c1cc(Cl)ccc1O)c1ccccc1Br	none
Clc1ccc(OCCn2c(-c3ccco3)nc3ccccc32)cc1	HSF1 activator 136.9
CCCCC(=O)NC(c1ccco1)c1cc(Cl)c2cccnc2c1O (centres undefined)	T cruzi repl 63, PfHsp90 set2 105
O=c1c2ccccc2nnn1COc1cccc(Cl)c1	HSF1 activator 74
CCCc1cc(=O)oc2c(CN3CCCC3)c(O)c(Cl)cc12	none
Cc1nc(-c2ccccc2)sc1-c1nc(-c2ccncc2)ncc1S(=O)(=O)c1ccccc1	Glyco luc inh 57 (no result: CaV13 FRET inh)
O=C(Cn1ccc([N+](=O)[O-])n1)N1CCCCCC1	CaV13 FRET inh 114.9
COc1ccc(-c2csc(CCn3nc(C)cc3C)n2)cc1	none
COc1ccccc1CCNC(=O)c1cc(-c2ccncc2)nc2ccc(Br)cc12	T cruzi repl 89 (no result: PfHsp90 set2)
Cc1ccc2nc(C)cc(N/N=C/c3cccc(O)c3)c2c1	none
CC(=O)C1=C(C)N(Cc2ccc(F)cc2)C(=S)NC1c1cccc(Br)c1 (centres undefined)	none (no result: T cruzi repl, PfHsp90 set2, Glyco luc inh, HSF1 activator, PvdQ acylase)
CN(C)CCn1c(=O)n(Cc2ccccc2)c(=O)c2c3c(sc21)CCCCC3	T cruzi repl 59
CC(=O)Nc1cccc(NC(=O)c2cc(-c3cccnc3)nc3ccc(Br)cc23)c1	none

Compound activity (PubChem)
